Measured values: ChEMBL document CHEMBL3425440, “ent-Kaurane Diterpenoids from Chinese Liverworts and Their Antitumor Activities through Michael Addition As Detected in Situ by a Fluorescence Probe” (J Med Chem, 2015)

Assays:
[1] = Cytotoxicity against human SH-SY5Y cells assessed as cell viability after 24 hrs by MTT assay; type: functional, cell-based
How it was run: (§1)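 Cells grown to about 50−70% confluence at 37 °C, 5% CO2, then exposed to compounds 24 h (DMSO vehicle control, cisplatin positive control). MTT (5 mg/mL stock) added for 4 h, formazan dissolved in DMSO, absorbance read at 570 nm. IC50 derived from percent viability; at least three independent experiments, mean ± SD.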

LoVo = test: Cytotoxicity against human LoVo cells assessed as cell viability after 24 hrs by MTT assay; type: functional, cell-based; how it was run: as §1
[2] = Cytotoxicity against human Saos2 cells assessed as cell viability after 24 hrs by MTT assay; type: functional, cell-based; conditions: SAOS-2, 24 h; how it was run: as §1
K562 = test: Cytotoxicity against human K562 cells assessed as cell viability after 24 hrs by MTT assay; type: functional, cell-based; conditions: K562, 24 h; how it was run: as §1
[3] = Cytotoxicity against human PC3 cells assessed as cell viability after 24 hrs by MTT assay; type: functional, cell-based; conditions: PC-3, 24 h; how it was run: as §1
[4] = Cytotoxicity against human RWPE1 cells assessed as cell viability after 24 hrs by MTT assay; type: cell-based; conditions: RWPE-1, 24 h; how it was run: as §1
[5] = Cytotoxicity against human HL60 cells assessed as cell viability after 24 hrs by MTT assay; type: functional, cell-based; conditions: HL-60, 24 h; how it was run: as §1
[6] = Cytotoxicity against human A172 cells assessed as cell viability after 24 hrs by MTT assay; type: functional, cell-based; conditions: A 172, 24 h; how it was run: as §1
[7] = Cytotoxicity against human T24 cells assessed as cell viability after 24 hrs by MTT assay; type: functional, cell-based; conditions: T-24, 24 h; how it was run: as §1
MDA-MB-231 = test: Cytotoxicity against human MDA-MB-231 cells assessed as cell viability after 24 hrs by MTT assay; type: functional, cell-based; conditions: MDA-MB-231, 24 h; how it was run: as §1
DU-145 = test: Cytotoxicity against human DU145 cells assessed as cell viability after 24 hrs by MTT assay; type: functional, cell-based; conditions: DU-145, 24 h; how it was run: as §1
[8] = Cytotoxicity against human SKOV3 cells assessed as cell viability after 24 hrs by MTT assay; type: functional, cell-based; conditions: SK-OV-3, 24 h; how it was run: as §1
LNCaP = test: Cytotoxicity against human LNCAP cells assessed as cell viability after 24 hrs by MTT assay; type: functional, cell-based; how it was run: as §1
NCI-H1299 = test: Cytotoxicity against human NCI-H1299 cells assessed as cell viability after 24 hrs by MTT assay; type: functional, cell-based; conditions: NCI-H1299, 24 h; how it was run: as §1

Measured: IC50

CC1=C[C@]23C[C@H]1CC[C@H]2[C@@]1(C)[C@H](C[C@H]3O)C(C)(C)CC[C@@H]1O
> 50 µM: all assays above

C=C1[C@@H]2CC[C@H]3[C@]4(C)CCCC(C)(C)[C@H]4[C@@H](O)C[C@]3(C2)[C@@H]1O
> 50 µM: all assays above

C=C1[C@@H]2CC(=O)[C@H]3[C@]4(C)CCCC(C)(C)[C@H]4[C@@H](O)[C@@H](O)[C@]3(C2)[C@@H]1O
> 50 µM: all assays above

C[C@H]1C(=O)[C@@]23C[C@H](O)[C@@H]4[C@@](C)(CO)CCC[C@@]4(C)C2=CC[C@]1(O)C3
> 50 µM: all assays above

C=C1C[C@]23C[C@H]1CC[C@H]2[C@@]1(C)[C@H](C[C@H]3OC(C)=O)C(C)(C)CC[C@@H]1O
> 50 µM: all assays above

C=C1[C@@H]2CC(=O)[C@H]3[C@]4(C)CCCC(C)(C)[C@H]4[C@@H](O)C[C@]3(C2)[C@@H]1O
> 50 µM: all assays above

C[C@@H]1C(=O)[C@@]23CC[C@@H]4C(C)(C)CCC[C@@]4(C)[C@@H]2[C@@H](O)C[C@@H]1C3
> 50 µM: all assays above

C=C1[C@@H]2C[C@H](O)[C@H]3[C@]4(C)CCCC(C)(C)[C@H]4CC[C@]3(C2)[C@@H]1O
> 50 µM: all assays above

C=C1[C@@H]2CC[C@H]3[C@]4(C)CCCC(C)(C)[C@H]4CC[C@]3(C2)[C@@H]1O
> 50 µM: all assays above

C[C@@H]1C(=O)[C@H]2C[C@]1(O)CC1=C2[C@]2(C)CCCC(C)(C)[C@H]2CC1
> 50 µM: all assays above

C=C1[C@@H]2CC(=O)[C@H]3[C@]4(C)CCCC(C)(C)[C@H]4CC[C@]3(C2)[C@@H]1O
> 50 µM: all assays above

C[C@H]1C(=O)[C@@]23CC[C@@H]4C(C)(C)CCC[C@@]4(C)[C@@H]2[C@@H](O)C[C@@H]1C3
> 50 µM: all assays above

C=C1C(O)[C@@]23CC[C@H]4[C@@](C)(CCC[C@@]4(C)C(=O)OCCN4CCN(C)CC4)[C@@H]2CC[C@]1(O)C3 (some centres not stated)
> 50 µM: all assays above
